Measured values of several laboratories.
Target: Mitogen-activated protein kinase kinase kinase kinase 3 (MAP4K3, Homo sapiens, UniProt Q8IVH8)
Residues used in one study (Q8IVH8 1-894): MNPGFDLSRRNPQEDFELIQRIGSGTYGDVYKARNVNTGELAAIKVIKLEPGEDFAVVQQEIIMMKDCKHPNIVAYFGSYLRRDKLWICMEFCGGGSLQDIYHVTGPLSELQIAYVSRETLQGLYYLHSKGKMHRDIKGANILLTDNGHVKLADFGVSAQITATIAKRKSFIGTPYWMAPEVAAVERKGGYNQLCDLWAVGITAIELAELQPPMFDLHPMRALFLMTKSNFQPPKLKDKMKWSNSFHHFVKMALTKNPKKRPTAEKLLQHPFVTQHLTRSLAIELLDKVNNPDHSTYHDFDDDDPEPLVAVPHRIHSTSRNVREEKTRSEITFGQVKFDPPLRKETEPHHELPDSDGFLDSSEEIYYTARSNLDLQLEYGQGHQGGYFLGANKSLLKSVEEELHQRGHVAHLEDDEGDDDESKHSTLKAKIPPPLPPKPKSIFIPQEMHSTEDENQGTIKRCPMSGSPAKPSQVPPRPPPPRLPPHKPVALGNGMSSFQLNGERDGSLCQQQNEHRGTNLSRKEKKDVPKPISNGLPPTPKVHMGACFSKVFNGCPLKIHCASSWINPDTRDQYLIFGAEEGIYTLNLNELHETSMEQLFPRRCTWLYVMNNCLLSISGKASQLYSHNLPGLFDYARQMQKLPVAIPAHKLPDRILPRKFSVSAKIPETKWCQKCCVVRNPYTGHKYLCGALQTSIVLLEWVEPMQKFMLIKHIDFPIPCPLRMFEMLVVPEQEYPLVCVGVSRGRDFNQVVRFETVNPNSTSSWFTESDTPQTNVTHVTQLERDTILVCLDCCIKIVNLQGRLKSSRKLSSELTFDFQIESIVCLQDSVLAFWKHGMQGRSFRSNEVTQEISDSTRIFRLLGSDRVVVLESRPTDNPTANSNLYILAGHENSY

| SMILES | assay | setting | quantity | result |
| --- | --- | --- | --- | --- |
| Cc1ccc(NC(=O)c2ccnc(C(F)(F)F)c2)cc1-c1cc(OCCO)nc(N2CCOCC2)c1 | binding, competition with immobilised ligand | 1 µM | remaining binding | 100% |
| C=CC(=O)N1CCC([C@@H]2CCNc3c(C(N)=O)c(-c4ccc(Oc5ccccc5)cc4)nn32)CC1 | enzyme activity, inhibitor | 1 µM | inhibition | 14% |
| C1=C/COCc2cc(ccc2OCCN2CCCC2)Nc2nccc(n2)-c2cccc(c2)COC/1 | cell-free assay | 0.1 µM | remaining signal | 80% |
| CO[C@@H]1[C@H](N(C)C(=O)c2ccccc2)C[C@H]2O[C@]1(C)n1c3ccccc3c3c4c(c5c6ccccc6n2c5c31)C(=O)NC4 | enzyme activity, inhibitor | 1 µM | inhibition | 77% |
| C[C@H]1CC[C@H](n2c3cnccc3c3cnc(Nc4ccc5c(n4)CCN(C(=O)CO)C5)nc32)CC1 | binding, competition with immobilised ligand | 1 µM | remaining binding | 100% |
| C#Cc1cc(-c2cc(Nc3nc(N[C@@H](C)c4ccc(F)cn4)ncc3Cl)n[nH]2)ccc1C=O | enzyme activity, inhibitor | 0.2 µM | inhibition | 45.4% |
| COc1ccc2oc(-c3ccc4nc(N)oc4c3)c/c(=N\c3ccccc3NC(=O)CCN)c2c1 | binding | 1 µM | remaining binding | 113% |
| CCCCC(=O)Nc1ccc(-c2ccc3ncn(CCC)c(=O)c3c2)cn1 | binding, competition with immobilised ligand | 0.5 µM | remaining binding | 81% |
